# Compound activity: PubChem BioAssay, several laboratories
# This is a sample that favours compounds with a hit; in the whole collection about 2.6% have one here.
# SENP6 block: SENP6 protease inhibition; Q9GZR1; Recombinant SENP6 catalytic domain, aminoluciferin luminescence; inhibition, % at 10 µM; 330,000 compounds, 1.8% hits; AID 2599;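 active = inhibition above about 50% at the single tested dose, limit read from the data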;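 note: plate controls were DMSO wells with enzyme for no effect and DMSO wells lacking enzyme for full effect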
# SENP7 inh: SENP7 protease inhibition. Q9BQF6. recombinant SENP7, Z-RLRGG-aminoluciferin luminescence, 40 min. inhibition, % at 5 µM. 330,000 compounds, 1.5% hits;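 active = inhibition above about 50% at the single test dose, limit read from the data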;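 note: plate controls were DMSO with enzyme for no effect and no enzyme buffer wells for full effect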
# SENP8 block-1: SENP8 (human) protease inhibition | Q96LD8 | recombinant SENP8, Nedd8 substrate fluorescence | inhibition, % at 20 µM | 360,000 compounds, 0.64% hits | AID 602440; in the data active = inhibition mostly above about 40%, no sharp cut-off; inactive = mostly below about 27%
# Target sequence (Q96LD8 whole entry, looked up): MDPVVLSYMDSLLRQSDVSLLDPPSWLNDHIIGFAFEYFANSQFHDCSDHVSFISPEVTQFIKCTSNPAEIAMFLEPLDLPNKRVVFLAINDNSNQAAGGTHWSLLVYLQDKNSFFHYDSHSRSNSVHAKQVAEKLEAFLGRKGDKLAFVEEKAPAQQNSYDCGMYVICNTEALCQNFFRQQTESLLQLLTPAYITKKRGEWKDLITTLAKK
# Platelet DG rel: platelet dense granule release activity | human platelet-rich plasma, SFLLRN dense granule ATP release, luminescence | 300,000 compounds, 0.22% hits | AID 1663 | inhibition, %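 (compounds screened at 7.5 µM in platelet-rich plasma)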;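 active = mean replicate score, as percent of positive control, at or above 50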
# SENP8 block-2: SENP8 protease inhibition | Q96LD8 | purified SENP8, Z-RLRGG-aminoluciferin cleavage, luminescence | inhibition, % at 10 µM | 330,000 compounds, 1.2% hits | AID 2540; in the data active = inhibition above about 50%
# SENP1 inh: blocks the human SENP1 SUMO protease catalytic domain; Q9P0U3; recombinant SENP1 catalytic domain, CyPet-SUMO1-YPet FRET cleavage; inhibition, % at 10 µM; 360,000 compounds, 0.21% hits; AID 624204;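 active = inhibition at least 30% at 10 µM, raw YFP signal under a set limit, fluorescence ratio 0.5 to 1.5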;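 note: 0% = enzyme with DMSO and 100% = no enzyme wells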
# Target sequence (Q9P0U3 419-644 limits assumed): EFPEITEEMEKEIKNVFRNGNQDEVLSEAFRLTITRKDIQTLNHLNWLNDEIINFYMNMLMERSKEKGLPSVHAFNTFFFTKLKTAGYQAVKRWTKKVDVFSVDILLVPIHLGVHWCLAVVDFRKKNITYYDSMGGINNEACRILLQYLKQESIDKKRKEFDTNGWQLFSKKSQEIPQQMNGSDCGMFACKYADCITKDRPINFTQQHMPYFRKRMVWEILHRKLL
#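 Compound: 10 µM single point, 0.5% DMSO; Test system: hSENP1 catalytic domain, recombinant; Timing: 50 min reaction at room temperature; Technique: FRET, CFP and YFP emission; Control set: no-enzyme wells low, DMSO-plus-enzyme wells high control.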
# SENP8 conf-1: confirmation of human SENP8 protease inhibitors; shares compounds with SENP7 inh; Recombinant SENP8, Z-RLRGG-aminoluciferin luminescence, 60 min; inhibition, % at 12.5 µM; 6,200 compounds, 40% hits; AID 488912;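 active = mean inhibition across replicates above about 50%, limit read from the data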
# SENP6 confirm: confirmation of human SENP6 protease inhibitors | shares compounds with SENP7 inh | recombinant SENP6, Z-RLRGG-aminoluciferin luminescence | inhibition, % at 12.5 µM | 6,200 compounds, 58% hits | AID 488915
# SENP7 conf: human SENP7 inhibition, confirmed; shares compounds with SENP7 inh; recombinant SENP7, Z-RLRGG-aminoluciferin luminescence, 40 min; inhibition, % at 12.5 µM; 6,200 compounds, 69% hits
# Casp3 SENP sel: selectivity test for SENP inhibitors: human caspase-3 inhibition; shares compounds with SENP7 inh; purified caspase-3, Z-DEVD-aminoluciferin luminescence, 60 min; inhibition, % at 12.5 µM; 6,200 compounds, 60% hits;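 active = mean inhibition above about 50%, limit read from the data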;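 note: plate controls were enzyme with DMSO for no effect and wells without caspase-3 for full effect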
# SENP luc ctr: counter-screen for SENP inhibitors: luminescence interference; shares compounds with SENP7 inh; Pre-incubated SENP8/Z-RLRGG-aminoluciferin, luciferase luminescence interference; inhibition, % at 12.5 µM; 6,200 compounds, 39% hits; AID 488919;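 active = mean inhibition above about 50% when retested at one dose, limit read from the data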;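 note: plate controls were DMSO wells with completed reaction for no effect and substrate without enzyme for full effect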
# SENP8 conf-2: SENP8 (human) inhibition, single concentration confirmation; shares compounds with SENP8 block-1; purified SENP8, Nedd8-AMC/pro-Nedd8 cleavage fluorescence, 30 min; inhibition, % at 25 µM; 1,400 compounds, 15% hits; AID 624319; in the data active = inhibition mostly above about 39%, no sharp cut-off; inactive = mostly below about 34%
# Active calls of the source: *; · = no result shown.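 Rule for the calls, unless noted: active = mean inhibition above about 50% in the one-dose retest (limit read from the data); inactive = the rest.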
SMILES,SENP6 block,SENP7 inh,SENP8 block-1,Platelet DG rel,SENP8 block-2,SENP1 inh,SENP8 conf-1,SENP6 confirm,SENP7 conf,Casp3 SENP sel,SENP luc ctr,SENP8 conf-2
Nc1nnc2c(n1)CCCC2,56*,36,88*,0,50,-1,6,61*,36,19,-6,63*
CN(CC(=O)Nc1ccc(F)cc1)C(=O)COC(=O)C1=COCCO1,-2,-7,9,-5,-12,0,·,·,·,·,·,·
CCCCCN(C(=O)CSc1n[nH]c(-c2ccc(C)cc2)n1)c1c(N)n(CCCC)c(=O)[nH]c1=O,-14,-14,-14,-2,9,-13,·,·,·,·,·,·
O=C(COC(=O)c1ccc([N+](=O)[O-])s1)NNC(=O)c1ccccc1,70*,45,48*,·,75*,0,5,88*,48,49,1,86*
COc1cc(O)c(CC=C(C)C)c(O)c1C(=O)CCc1ccc(O)cc1,77*,12,54*,3,70*,-2,41,77*,83*,-2,4,19
CCOC(=O)c1sc(NC(=O)c2cccs2)nc1C,·,·,-48,·,·,1,·,·,·,·,·,·
O=C(Nc1c(-c2ccc(Cl)cc2)[nH][nH]c1=O)c1ccc(Br)cc1,·,·,43*,·,·,0,·,·,·,·,·,25
CNc1ccc(C(=O)c2ccccc2C(=O)O)cc1[N+](=O)[O-],-8,-13,6,-2,1,-1,·,·,·,·,·,·
COc1ccc(/C=N/NC(=O)c2nn(-c3ccccc3)c(=O)c3c(N)scc23)cc1,52*,12,74*,3,18,6,24,68*,21,61*,3,83*
COc1ccc(S(=O)(=O)Oc2ccc3cccc(N)c3c2)cc1,86*,47,56*,-19,84*,-7,0,15,12,6,-3,33
O=C(Nc1cccc([N+](=O)[O-])c1)c1ccc(CSc2ccccc2)cc1,-4,14,9,-5,5,2,·,·,·,·,·,·
O=[N+]([O-])c1nn(-c2ccc(Cl)cc2)n(O)c1=NCc1ccncc1,-20,8,47*,-4,-4,-2,·,·,·,·,·,32
CCOC(=O)c1nn(-c2ccc(C)c(C)c2)c(=O)c2c(N)scc12,51*,9,60*,3,3,13,-6,3,-5,7,0,49*
O=C(c1ncn(Cc2ccccc2)c1C(=O)N1CCc2ccccc2C1)N1CCc2ccccc2C1,-8,-1,52*,·,-8,0,·,·,·,·,·,58*
NC(=O)N=Nc1c(O)[nH]c2ccc([N+](=O)[O-])cc12,-12,5,20,23,0,1,·,·,·,·,·,·
Cc1cccc(-n2ncc3c(N4CCCC4)ncnc32)c1,41,25,9,6,29,-1,·,·,·,·,·,·
CC1(C(=O)NS(=O)(=O)c2cccc(C#N)c2)CCN1C(=O)Cc1ccccc1Cl (stereo not given),·,·,3,·,·,-1,·,·,·,·,·,·
COc1ccccc1N1C(=O)Cc2ccccc2C1=O,69*,40,90*,-2,19,-4,18,63*,31,15,-3,55*
COc1ccc(C(=O)c2sc(Nc3ccccc3)c(C(=O)Nc3ccc(OC)c(OC)c3)c2N)cc1,2,2,50*,0,-3,-18,·,·,·,·,·,11
COc1ccc(S(=O)(=O)N2CCOCC2)cc1NC(=O)CSc1cccc[n+]1[O-],-12,9,22,-5,4,4,·,·,·,·,·,·
COc1ccc(/C=N/NC(=O)c2nn(-c3ccc(Cl)cc3)c(=O)c3c(N)scc23)cc1,61*,15,49*,0,18,2,-1,46,0,28,-2,61*
Cn1c(NCc2ccccc2F)nc2cc(-c3cccc(C(F)(F)F)c3)sc2c1=O,·,·,-234,·,·,0,·,·,·,·,·,·
O=C(NC1C(=O)NNC1c1ccccc1)c1ccc(F)cc1 (stereo not given),-9,6,38,0,3,2,·,·,·,·,·,·
CN1CCc2nc(SCC(=O)Nc3ccc(OC(F)(F)F)cc3)c(C#N)c(-c3cccs3)c2C1,28,1,45*,3,5,26,·,·,·,·,·,23
O=C(c1ccc([N+](=O)[O-])o1)N1CCc2ccccc21,52*,46,48*,4,33,-1,27,52*,41,59*,17,25
Cc1nnsc1C(=O)Nc1ccc(S(=O)(=O)N2CCCCC2C)cc1 (stereo not given),5,-10,21,0,-9,-17,·,·,·,·,·,·
O=C(NCCc1ccc(C(F)(F)F)cc1)C1CCC(=O)N(CCCN2CCCC2=O)C1 (stereo not given),-8,8,10,-2,-3,2,·,·,·,·,·,·
Cc1nc2nc(-c3ccccc3)cc(=O)n2[nH]1,3,55*,3,10,36,1,57*,52*,84*,85*,66*,·
